Screening data as filed in PubChem BioAssay.
GSH bead fluor – compound fluoresces at 488/530 nm on GSH beads. GSH beads flow cytometry, compound fluorescence 488/530 nm; active compounds read high. fluorescence (KMESF) at 10 µM. 190,000 compounds, 0.25% hits. AID 1776; in the data active means fluorescence above about 89;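 further: glutathione beads carrying GST-tagged Bcl family fusion proteins plus one bare bead set; values are compound well signal with DMSO vehicle wells as background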
Avidin bead fluor – avidin bead compound fluorescence profile | Avidin beads, compound fluorescence 488/530 nm, flow cytometry; active compounds read high | 220,000 compounds, 0.38% hits | fluorescence (KMESF) at 10 µM; in the data active means fluorescence above about 47
Pemphigus Ab inh – blocks pemphigus antibody binding to human desmoglein-3. P32926. DSG3-coupled beads, scFv-anti-DSG3-GFP binding, flow cytometry; active compounds read low. binding (percent of control), % at 10 µM. 310,000 compounds, 0.48% hits;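 active means binding more than 3 SD below its plate's average and above zero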;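 further: hits lower antibody fragment binding to DSG3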
Target sequence (P32926 whole entry, looked up, the tested form may be a part): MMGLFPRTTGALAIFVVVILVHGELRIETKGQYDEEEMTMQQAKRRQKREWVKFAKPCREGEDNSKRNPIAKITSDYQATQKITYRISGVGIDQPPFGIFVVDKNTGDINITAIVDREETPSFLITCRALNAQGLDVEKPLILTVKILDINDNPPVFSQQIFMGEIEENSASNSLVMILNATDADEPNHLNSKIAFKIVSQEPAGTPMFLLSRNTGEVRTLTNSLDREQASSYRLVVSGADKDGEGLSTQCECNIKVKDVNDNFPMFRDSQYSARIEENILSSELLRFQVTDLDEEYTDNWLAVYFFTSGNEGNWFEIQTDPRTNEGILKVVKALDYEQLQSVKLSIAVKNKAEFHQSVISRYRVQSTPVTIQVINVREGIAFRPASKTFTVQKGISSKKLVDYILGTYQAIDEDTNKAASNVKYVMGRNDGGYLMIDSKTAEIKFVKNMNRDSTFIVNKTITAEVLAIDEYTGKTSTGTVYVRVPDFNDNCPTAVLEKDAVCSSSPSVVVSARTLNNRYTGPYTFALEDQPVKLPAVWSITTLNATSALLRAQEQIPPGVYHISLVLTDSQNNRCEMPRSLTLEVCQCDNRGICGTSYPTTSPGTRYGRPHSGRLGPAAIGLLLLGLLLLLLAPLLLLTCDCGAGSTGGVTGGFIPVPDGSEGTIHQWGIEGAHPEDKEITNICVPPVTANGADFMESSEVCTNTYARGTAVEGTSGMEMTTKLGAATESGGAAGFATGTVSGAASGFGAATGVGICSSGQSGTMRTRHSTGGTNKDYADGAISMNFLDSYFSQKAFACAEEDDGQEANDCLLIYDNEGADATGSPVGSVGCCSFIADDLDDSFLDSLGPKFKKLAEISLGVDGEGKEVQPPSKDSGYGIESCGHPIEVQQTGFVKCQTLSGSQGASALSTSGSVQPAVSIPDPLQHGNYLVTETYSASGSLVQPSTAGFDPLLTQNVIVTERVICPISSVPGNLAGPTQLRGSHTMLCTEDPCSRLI
Arr AP2 block – inhibitors of human beta-arrestin and AP2 interaction | FITC-arrestin peptide / GST-AP2 beads, flow cytometry; AP2 beta2 appendage carries R879A mutation | inhibition, % at 10 µM | 340,000 compounds, 0.31% hits | AID 504490;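 active means inhibition above a set limit, near 3 SD of compounds lacking own fluorescence, cut at about 54% in these data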;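 further: plate controls were DMSO wells for no effect and 5 µM unlabelled arrestin peptide for full effect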
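System: GST-AP2 R879A bound to glutathione beads, E. coli-expressed. Also added: 50 nM FITC-arrestin peptide. Schedule: compound with beads 12 min RT, then probe 1 h RT. Signal: bead flow cytometry, FITC channel. Read-out basis: percent response.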
Numbers without * were called inactive; . = no result given. Compounds with a hit are over-represented: about 1.1% of the library has one in this group of screens.

SMILES	GSH bead fluor	Avidin bead fluor	Pemphigus Ab inh	Arr AP2 block
C=CCSc1nc2ccccc2c2nc(-c3ccccc3)nn12	11	35	2.7*	0
Cc1ccc(N2CC(=O)N(c3ccc(C)cc3)CC2=O)cc1	.	4	.	20
Cc1nnc(SCC(=O)NC(C)(C)C)n1NCc1cccc(Br)c1	.	.	109	-2
CN(C(=O)C1CC1)C1CCS(=O)(=O)C1 (stereo not given)	.	.	84*	12
O=S(=O)(Nc1cccc(-n2cnnn2)c1)c1cc(Cl)ccc1Cl	.	.	.	2
CC(C(=O)NCCCn1ccnc1)(c1ccccc1)c1ccccc1	.	.	116	-7
CCc1ccccc1NC(=O)Cn1cccc1C1=NC(c2ccccc2)CO1 (stereo not given)	21	51*	129	8
CN(Cc1nccs1)C(=O)C1CCC(=O)N(Cc2ccccc2F)C1 (stereo not given)	.	.	104	-6
O=C(CNCCc1ccccc1)Nc1ccc(C(=O)N2CCCCC2)cc1	.	.	.	7
COc1cccc(Sc2ccccc2/C=N/NC(N)=O)c1	10	14	38*	4
CCOc1ccc(S(=O)(=O)Nc2ccc(C(=O)NCC(c3ccccc3)N(C)C)cc2)cc1 (stereo not given)	.	.	121	-6
COc1ccccc1NS(=O)(=O)c1ccc(C(=O)N2CCCCCCC2)cc1	.	.	102	21
C[C@@H]1CN([C@H](C)CO)C(=O)CCCn2nncc2CO[C@H]1CN(C)Cc1ccc(O)cc1	.	.	31*	.
CCOC(=O)C(C)n1cnc2c(nnn2Cc2ccc(C)cc2)c1=O (stereo not given)	27	49*	.	-4
N#CC(=C=[N-])c1nc2ccccc2nc1-[n+]1cccc(NC(=O)c2cccs2)c1	.	9	51*	1
Cc1ccc(S(=O)(=O)N2C[C@H]3n4c(=O)ccc(=O)n4C[C@H](OC(=O)Nc4c(C)noc4C)[C@@]3(O)C2)cc1	.	.	92*	.
CC(C)Sc1ccc(C(=O)Nc2ccc(F)cc2F)cn1	14	6	68*	-8
O=C(O)C1=C[C@H](c2ccc(F)cc2)C[C@H](OCc2ccc(CO)cc2)O1	.	10	97	22
CC(C)(C)CN1CCC(Oc2cccc(C(=O)N3CCC[C@H]3CO)c2)CC1	.	.	103	26
Nc1c(C(=O)NCCc2ccccc2)nnn1Cc1ccc(Br)cc1F	12	23	105	-8
CCOc1ccc2nc(SCC(=O)NC3CCCc4ccccc43)sc2c1 (stereo not given)	17	2	64*	-2
COc1ccc(NC(=O)CCNC(=O)C2CCN(S(=O)(=O)c3ccccc3)CC2)cc1OC	.	.	97	.
Cc1cc(C)c(C(=O)COC(=O)c2nn(C)c(=O)c3ccccc23)cc1C	.	.	100	-1
CCC(CO)Oc1cc(NC(=O)Cc2ccccc2F)c2ncn(C(C)C)c2c1 (stereo not given)	.	.	105	-4
CC1CCN(S(=O)(=O)c2ccc3c(c2)oc(=O)n3CC(=O)N2c3ccccc3CC2C)CC1 (stereo not given)	21	56*	101	20
SMILES	GSH bead fluor	Avidin bead fluor	Pemphigus Ab inh	Arr AP2 block
CCOc1ccc(Cn2nnc(C(=O)Nc3cc(C)cc(C)c3)c2N)cc1	25	7	72*	-5
CS(=O)(=O)N1CCC(C(=O)Nc2ccc(F)cc2)CC1	.	.	92	11
O=C(O)c1cccc2cccc(-c3c4ccc(=O)c(O)c-4oc4c(O)c(O)ccc34)c12	.	.	13*	54
CN(C)S(=O)(=O)c1ccc2c(c1)C(=NO)c1cc(S(=O)(=O)N(C)C)ccc1-2	.	.	76*	-18
Cn1cc(CN2CCC(C(=O)N3CCCCC3)CC2)c(-c2ccccc2F)n1	13	8	32*	1
CCOC(=O)CCC(=O)NCc1ccc2c(c1)cc(C)n2C	15	53*	99	7
Cc1ccnc2nc(C(=O)OCC(=O)Nc3ccccc3C(C)(C)C)nn12	11	9	105	-1
CCC(=O)N(Cc1ccco1)Cc1cc2cccc(C)c2n2nnnc12	23	10	106	7
O=C(CS(=O)(=O)c1ccccc1)Nc1ccc(Br)cn1	7	6	59*	5
N#Cc1c(-c2ccc(F)cc2)cc(-c2ccccc2)nc1SCC(=O)NCC(=O)O	.	5	63*	5
COc1ccc(OC)c(CCNC(=O)CCC(=O)N2CCOc3ccc(C)cc32)c1	.	.	68*	-2
Cc1nn(C)cc1C(C(=O)NC1CCCCC1)N(C(=O)Cc1cccs1)c1ccc(F)cc1 (stereo not given)	6	16	-2.6*	5
COc1ccc(N(CC(=O)NCc2ccco2)S(=O)(=O)c2ccc(C)cc2)cc1OC	.	.	111	16
O=C(C1CCN(S(=O)(=O)c2cccc3cccnc23)CC1)N1CCCC1	25	7	89*	30
Cn1c(=O)c2c(nc(NCCOc3ccc(F)cc3)n2C)n(C)c1=O	23	9	91*	8
N#Cc1ccc(C(c2nnnn2C2CCCC2)N2CCC(Cc3ccccc3)CC2)cc1 (stereo not given)	17	32	99	2
CCOc1ncccc1C(=O)Nc1ccc(S(=O)(=O)N2CCCC2)cc1	12	12	91	29
O=C(CCNC(=O)C1CCN(S(=O)(=O)c2ccccc2)CC1)NCc1ccncc1	.	.	103	44
CC(=O)Nc1ccc(S(=O)(=O)N2CCC(C(N)=O)(N3CCCCC3)CC2)cc1	.	.	38*	-14
COc1ccc(C(=O)Nc2ccc3c(c2)C(=O)c2ccccc2C3=O)cc1OC	11	8	72*	41
CCOc1c(O)ccc(C2NC(=O)NC(C)=C2C(=O)OC)c1[N+](=O)[O-] (stereo not given)	11	20	102	21
CC(=O)OCC(=O)Nc1ccc(Cl)cc1Cl	231*	4	103	-4
CCCCNC(=O)COc1ccccc1C(=O)c1cc(C#N)c(=O)n(CCOC)c1	14	13	124	-6
c1ccc(C2OCCN2c2ccccc2)cc1 (stereo not given)	.	.	123	-2
Cc1ccc(C(=O)Nc2ccccc2NC(=O)c2ccc(C)o2)o1	240*	3	96	10
SMILES	GSH bead fluor	Avidin bead fluor	Pemphigus Ab inh	Arr AP2 block
O=C1CN(c2ccc(Cl)cc2)C(=O)CN1NC(=S)Nc1ccc(Cl)cc1	23	10	61*	22
COc1ccc(/C=N/N=C2\SC(CC(=O)O)C(=O)N2c2ccccc2)cc1 (stereo not given)	5	13	103	-2
COc1ccc(OC)c(Nc2ncnc3sccc23)c1	.	.	85	-6
CCCN(C(=O)CSc1nc(C2CC2)n(-c2ccccc2)n1)C1CCS(=O)(=O)C1 (stereo not given)	.	.	110	24
COc1cc2c(cc1NC(=O)COC(=O)CNC(=O)c1ccccc1)oc1ccccc12	20	6	112	-2
COc1ccccc1C1CC(c2ccccc2)Nc2ncnn21 (stereo not given)	17	16	96	14
N#Cc1ccc(NC(=O)c2cc(S(=O)(=O)N3CCOCC3)ccc2N2CCCC2)cc1	.	.	92	1
